In ChEMBL document CHEMBL1138856, “Synthesis and anti-human immunodeficiency virus activity of 4'-branched (+/-)-4'-thiostavudines” (J Med Chem, 2006) one finds EC50 and CC50 data, which are given here for ten compounds.

The test system of data set [1] is Human immunodeficiency virus 1. The experiment in a line: Antiviral activity against HIV1 3B in MT4 cells by MTT assay. The data set is classed as functional, organism-based.
Data set [2] in a line: Cytotoxicity against MT4 cells MTT assay. The format is cell-based. Particulars: human. In short, it runs like this: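 Mock-infected MT-4 cells were cultured with various compound concentrations in parallel with the antiviral assay (4 days, 37 °C). Viability was read by MTT. The value is the concentration reducing viability by 50%.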
Where [3] appears, read: Human immunodeficiency virus 1, 3B, MT4.

A word on the EC50: it is the concentration giving half of the maximal effect. Lower therefore signals a more potent agent. In data set [1] (mt4), `C#C[C@@]1(CO)C=C[C@H](n2cc(C)c(=O)[nH]c2=O)S1` (racemic) registered an EC50 of 0.74 µM.

The term CC50 denotes the concentration giving 50% cytotoxicity. For `Cc1cn([C@H]2C=CC(CO)(CO)S2)c(=O)[nH]c1=O` (racemic), the EC50 in data set [1] (setting [3]) was greater than 100 µM. For the same compound, the cytotoxic concentration (CC50) in data set [2] is greater than 100 µM.

In the case of `COC(=O)[C@@]1(CO)C=C[C@H](n2cc(C)c(=O)[nH]c2=O)S1` (racemic), the EC50 in data set [1] (setting [3]) is greater than 100 µM. In addition, the CC50 in data set [2] is greater than 100 µM.

On to `Cc1cn([C@H]2C=C[C@@](C#N)(CO)S2)c(=O)[nH]c1=O` (racemic), for which, in data set [1] (setting [3]), the half-maximal effective concentration (EC50) is 7.6 µM. Also, in data set [2], the CC50 was greater than 100 µM.

For the compound `Cc1cn([C@H]2C=C[C@](CO)(C(N)=O)S2)c(=O)[nH]c1=O` (racemic), the concentration giving a half-maximal response (EC50) in data set [1] (setting [3]) was greater than 100 µM. In data set [2], this compound returned a CC50 greater than 100 µM.

`C=C[C@@]1(CO)C=C[C@H](n2cc(C)c(=O)[nH]c2=O)S1` (racemic) displayed a concentration giving a half-maximal response (EC50) in data set [1] (setting [3]) greater than 100 µM. Also, the CC50 in data set [2] is greater than 100 µM.

The compound `C#C[C@@]1(CO)C=C[C@H](n2cc(C)c(=O)[nH]c2=O)S1` (stereo in doubt; (+)-29) yielded a 50% effective concentration (EC50) in data set [1] (mt4) greater than 20 µM. This compound also registered a CC50 in data set [2] greater than 100 µM.

In data set [1] (mt4), `C#C[C@@]1(CO)C=C[C@H](n2cc(C)c(=O)[nH]c2=O)S1` (stereo in doubt; (-)-29) yielded an EC50 of 0.37 µM.

In data set [1] (setting [3]), `C#C[C@@]1(CO)C=C[C@H](n2cc(C)c(=O)[nH]c2=O)O1` [CENSAVUDINE] gave a 50% effective concentration (EC50) of 0.06 µM. The CC50 in data set [2] was greater than 100 µM.

Take `Cc1cn([C@H]2C=C[C@@H](CO)O2)c(=O)[nH]c1=O` [STAVUDINE]: in data set [1] (setting [3]), the EC50 was 0.51 µM. This compound also showed a CC50 in data set [2] greater than 100 µM.
